In this test the test system is HeLa cells. The test is described as follows: Confocal microscopy of subcellular distribution / nuclear staining. The class given is cell-based. A digest of the protocol:
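HeLa grown in MEM alpha with 10% FBS at 37 °C, 5% CO2, seeded at 4000 cells/well on glass bottom, adhered overnight. Test compound 10–100 μM, 37 °C for 2–19 h, in complete or serum-free medium, then HBSS rinse. Confocal: 63x/1.4 oil objective, 1.1 μm optical slice, excitation 488 nm, emission 560+ nm. Dead cells excluded by morphology; percentage with nuclear staining scored.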

Entries after “also recorded” stand apart in the source; their conditions may differ.

Consider PKKKRKV [Ru-PKKKRKV], for which the subcellular distribution result (10 μM, 2 h) was “only faint punctate luminescence in the cytoplasm and no nuclear staining”; the subcellular distribution result (10 μM, 19 h, complete medium) is “same result; also recorded: Punctate staining of the cytoplasm”.

On to KSKKQK [Ru-KSKKQK], for which the subcellular distribution entry runs as follows: (10 μM, 2 h) “only faint punctate luminescence in the cytoplasm and no nuclear staining”; (10 μM, 19 h, complete medium) “same result; also recorded: Punctate staining of the cytoplasm”.

For the substance KKKK [Ru-KKKK], the subcellular distribution entry (40 μM, 2 h) is reported as “only faint luminescence in the cytoplasm”. For the same substance, under “100 μM, 4 h, complete medium”, the “percentage of cells with additional nuclear staining” value is listed as 17% and the subcellular distribution entry is on record as “brighter, punctate cytoplasmic staining; also recorded: punctate staining of the cytoplasm”.
